# Laboratory results as given in ChEMBL document CHEMBL1153925, “Synthesis, characterization and biological activity of ring-substituted 6-benzylamino-9-tetrahydropyran-2-yl and 9-tetrahydrofuran-2-ylpurine derivatives” (Bioorg Med Chem, 2009).
# pIC50: −log10 of the molar value.
# System: Nicotiana tabacum
# Assay: Cytokinin activity in tobacco callus assessed as stimulation of callus growth at 1 uM relative to 6-benzylaminopurine
# Assay type: functional
# Conditions: not given
row,Compound,Activity [%]
1,COc1ccc(CNc2ncnc3c2ncn3C2CCCCO2)cc1 (stereo not drawn),10
2,COc1ccc(CNc2ncnc3c2ncn3C2CCCO2)c(OC)c1 (stereo not drawn),3

# System: Nicotiana tabacum
# Assay: Cytokinin activity in tobacco callus assessed as stimulation of callus growth at 10 uM relative to 6-benzylaminopurine
# Assay type: functional
# Conditions: not given
# Summary of the method: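 Compounds dissolved in DMSO, diluted with water to 5 × 10^-2 M stock, then diluted in medium to 10^-8 to 10^-4 M. Final DMSO ≤0.2%; solvent control 0.2% DMSO. Readout was cytokinin-dependent tobacco callus growth. Activity is expressed relative to 10^-6 M BAP (=100%) at each compound's optimal concentration. Five replicates per concentration; whole test run at least twice.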
row,Compound,Activity [%]
1,COc1ccc(OC)c(CNc2ncnc3c2ncn3C2CCCCO2)c1 (stereo not drawn),42
2,Oc1ccc(CNc2ncnc3c2ncn3C2CCCCO2)cc1 (stereo not drawn),20
3,COc1ccc(OC)c(CNc2ncnc3c2ncn3C2CCCO2)c1 (stereo not drawn),61
4,Oc1cc(O)cc(CNc2ncnc3c2ncn3C2CCCCO2)c1 (stereo not drawn),36
5,Oc1ccc(CNc2ncnc3c2ncn3C2CCCO2)cc1 (stereo not drawn),19
6,COc1ccccc1CNc1ncnc2c1ncn2C1CCCO1 (stereo not drawn),91
7,Oc1ccccc1CNc1ncnc2c1ncn2C1CCCCO1 (stereo not drawn),37

# System: Triticum aestivum
# Assay: Cytokinin activity in wheat leaf assessed as stimulation of retention of chlorophyll in excised leaves at 0.1 mM relative to 6-benzylaminopurine
# Assay type: functional
# Conditions: not given
row,Compound,Activity [%]
1,COc1ccc(OC)c(CNc2ncnc3c2ncn3C2CCCCO2)c1 (stereo not drawn),19
2,Oc1ccc(CNc2ncnc3c2ncn3C2CCCCO2)cc1 (stereo not drawn),4
3,COc1ccc(OC)c(CNc2ncnc3c2ncn3C2CCCO2)c1 (stereo not drawn),41
4,Oc1cc(O)cc(CNc2ncnc3c2ncn3C2CCCCO2)c1 (stereo not drawn),15
5,Oc1ccc(CNc2ncnc3c2ncn3C2CCCO2)cc1 (stereo not drawn),8
6,COc1ccccc1CNc1ncnc2c1ncn2C1CCCO1 (stereo not drawn),72
7,Oc1ccccc1CNc1ncnc2c1ncn2C1CCCCO1 (stereo not drawn),31
8,COc1ccc(CNc2ncnc3c2ncn3C2CCCO2)c(OC)c1 (stereo not drawn),18

# System: BJ
# Assay: Cytotoxicity against human BJ cells after 72 hrs by MTT assay
# Assay type: ADME, cell-based
# Conditions: not given
row,Compound,pIC50
1,COc1ccc(OC)c(CNc2ncnc3c2ncn3C2CCCCO2)c1 (stereo not drawn),< 4.00
2,Oc1ccc(CNc2ncnc3c2ncn3C2CCCCO2)cc1 (stereo not drawn),< 4.00
3,COc1ccc(OC)c(CNc2ncnc3c2ncn3C2CCCO2)c1 (stereo not drawn),< 4.30
4,Oc1cc(O)cc(CNc2ncnc3c2ncn3C2CCCCO2)c1 (stereo not drawn),< 4.00
5,Oc1ccc(CNc2ncnc3c2ncn3C2CCCO2)cc1 (stereo not drawn),< 4.00
6,COc1ccccc1CNc1ncnc2c1ncn2C1CCCO1 (stereo not drawn),< 4.00
7,Oc1ccccc1CNc1ncnc2c1ncn2C1CCCCO1 (stereo not drawn),< 4.00
8,COc1ccc(CNc2ncnc3c2ncn3C2CCCCO2)cc1 (stereo not drawn),< 4.00
9,COc1ccc(CNc2ncnc3c2ncn3C2CCCO2)c(OC)c1 (stereo not drawn),< 4.00

# System: Amaranthus
# Assay: Cytokinin activity in cotyledons assessed as dark induction of betacyanin synthesis at 100 uM relative to 6-benzylaminopurine
# Assay type: functional
# Conditions: not given
row,Compound,Activity [%]
1,COc1ccc(OC)c(CNc2ncnc3c2ncn3C2CCCCO2)c1 (stereo not drawn),28
2,Oc1ccc(CNc2ncnc3c2ncn3C2CCCCO2)cc1 (stereo not drawn),34
3,COc1ccc(OC)c(CNc2ncnc3c2ncn3C2CCCO2)c1 (stereo not drawn),41
4,Oc1cc(O)cc(CNc2ncnc3c2ncn3C2CCCCO2)c1 (stereo not drawn),33
5,Oc1ccc(CNc2ncnc3c2ncn3C2CCCO2)cc1 (stereo not drawn),10
6,COc1ccccc1CNc1ncnc2c1ncn2C1CCCO1 (stereo not drawn),107
7,Oc1ccccc1CNc1ncnc2c1ncn2C1CCCCO1 (stereo not drawn),46
8,COc1ccc(CNc2ncnc3c2ncn3C2CCCCO2)cc1 (stereo not drawn),18
9,COc1ccc(CNc2ncnc3c2ncn3C2CCCO2)c(OC)c1 (stereo not drawn),14

# System: MCF7
# Assay: Cytotoxicity against human MCF7 cells after 72 hrs by Calcein AM assay
# Assay type: ADME, cell-based
# Conditions: MCF7, 72 h
row,Compound,pIC50
1,COc1ccc(OC)c(CNc2ncnc3c2ncn3C2CCCCO2)c1 (stereo not drawn),4.60
2,Oc1ccc(CNc2ncnc3c2ncn3C2CCCCO2)cc1 (stereo not drawn),< 4.00
3,COc1ccc(OC)c(CNc2ncnc3c2ncn3C2CCCO2)c1 (stereo not drawn),< 4.30
4,Oc1cc(O)cc(CNc2ncnc3c2ncn3C2CCCCO2)c1 (stereo not drawn),< 4.00
5,Oc1ccc(CNc2ncnc3c2ncn3C2CCCO2)cc1 (stereo not drawn),< 4.00
6,COc1ccccc1CNc1ncnc2c1ncn2C1CCCO1 (stereo not drawn),< 4.00
7,Oc1ccccc1CNc1ncnc2c1ncn2C1CCCCO1 (stereo not drawn),< 4.00
8,COc1ccc(CNc2ncnc3c2ncn3C2CCCCO2)cc1 (stereo not drawn),< 4.00
9,COc1ccc(CNc2ncnc3c2ncn3C2CCCO2)c(OC)c1 (stereo not drawn),< 4.00

# System: K562
# Assay: Cytotoxicity against human K562 cells after 72 hrs by Calcein AM assay
# Assay type: ADME, cell-based
# Conditions: K562, 72 h
row,Compound,pIC50
1,COc1ccc(OC)c(CNc2ncnc3c2ncn3C2CCCCO2)c1 (stereo not drawn),4.78
2,Oc1ccc(CNc2ncnc3c2ncn3C2CCCCO2)cc1 (stereo not drawn),< 4.00
3,COc1ccc(OC)c(CNc2ncnc3c2ncn3C2CCCO2)c1 (stereo not drawn),< 4.30
4,Oc1cc(O)cc(CNc2ncnc3c2ncn3C2CCCCO2)c1 (stereo not drawn),< 4.00
5,Oc1ccc(CNc2ncnc3c2ncn3C2CCCO2)cc1 (stereo not drawn),< 4.00
6,COc1ccccc1CNc1ncnc2c1ncn2C1CCCO1 (stereo not drawn),< 4.00
7,Oc1ccccc1CNc1ncnc2c1ncn2C1CCCCO1 (stereo not drawn),< 4.00
8,COc1ccc(CNc2ncnc3c2ncn3C2CCCCO2)cc1 (stereo not drawn),< 4.00
9,COc1ccc(CNc2ncnc3c2ncn3C2CCCO2)c(OC)c1 (stereo not drawn),< 4.00
